A word on the IC50: it is the concentration at which inhibition is half-maximal.

This is an account of results in ChEMBL document CHEMBL1148474, “Small molecule mitochondrial F1F0 ATPase hydrolase inhibitors as cardioprotective agents. Identification of 4-(N-arylimidazole)-substituted benzopyran derivatives as selective hydrolase inhibitors” (J Med Chem, 2004).

Each structure is given as a SMILES string. Bounds are passed on as bounds.

Assay [1] can be described thus: Inhibitory concentration towards rat mitochondrial F1F0-ATP synthase using a hexokinase / glucose-6-phosphate dehydrogenase coupled assay. An outline of the steps:
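ATP synthesis was run in 10 mM HEPES pH 8. Diluted enzyme was mixed with glucose, MgCl2, KPO4, potassium succinate and AMP (to block adenylate kinase) and incubated 30 min with gentle shaking. Inhibitor was then added from 50% DMSO (final DMSO 5%) for 15 min. Coupling enzymes started the reaction, and the rise in A340 was monitored.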

In assay [2] the target is Mitochondrial F1F0 ATP synthase (Rattus norvegicus). As to the kind of experiment: Inhibitory concentration towards rat mitochondrial F1F0 ATP hydrolase using a pyruvate kinase / lactate dehydrogenase system.
Assay [3] can be described thus: Inhibitory concentration towards rat mitochondrial F1F0-ATP synthase using a pyruvate kinase / lactate dehydrogenase system.

In assay [1], `CC1(C)Oc2ccc(S(=O)(=O)N3CCCCC3)cc2[C@H](N(Cc2ncc[nH]2)c2ccc(Cl)cc2)[C@H]1O` displayed an IC50 of 18 µM.

As for `CC1(C)Oc2ccc(C#N)cc2[C@H](/N=C(/NC#N)Nc2ccc(Cl)cc2)[C@H]1O`, the half-maximal inhibitory concentration (IC50) in assay [1] was 12 µM; in assay [2] it was above 100 µM.

Consider `CC1(C)Oc2ccc(C#N)cc2[C@@H](N(Cc2ncc[nH]2)c2ccc(Cl)cc2)[C@@H]1O`, for which the 50% inhibitory concentration (IC50) in assay [1] is 3.8 µM; in assay [2], 0.24 µM.

`CC1(C)Oc2ccc(C#N)cc2[C@H](N(Cc2ncco2)c2ccccc2)[C@H]1O` came in with an IC50 in assay [2] above 100 µM.

For the compound `CC1(C)Oc2ccc(C#N)cc2[C@@H](N(Cc2ncc[nH]2)c2ccccc2)[C@@H]1O`, in assay [2], the IC50 was 4.2 µM.

For `CC1(C)Oc2ccc(C#N)cc2[C@H](N(Cc2ncc[nH]2)c2ccccc2)[C@H]1O`, the IC50 in assay [2] is 2 µM.

Consider `CC1(C)Oc2ccc(C#N)cc2[C@@H](/N=C(\NC#N)Nc2ccc(Cl)cc2)[C@@H]1O`, for which the half-inhibitory concentration (IC50) in assay [1] is 30 µM; in assay [3] it was above 100 µM.

Consider `CC1(C)Oc2ccc(C#N)cc2C(N(Cc2ncc[nH]2)c2ccc(Cl)cc2)C1O` (racemic), for which, in assay [2], the 50% inhibitory concentration (IC50) turned out to be 470 µM.

With `CC1(C)Oc2ccc(C#N)cc2C(Nc2ccc(Cl)cc2)C1O` (racemic), the half-maximal inhibitory concentration (IC50) in assay [2] is 45 µM.

For `CC1(C)Oc2ccc(C#N)cc2[C@H](N(Cc2ncc[nH]2)c2ccc(Cl)cc2)[C@H]1O` [BMS-191095], the IC50 in assay [1] was found to be 4 µM; in assay [2], 0.48 µM.

As to `COc1ccc(Cl)cc1C(=O)NCCc1ccc(S(=O)(=O)NC(=O)NC2CCCCC2)cc1` [GLYBURIDE], in assay [1], the IC50 is above 100 µM.
